The values that follow come from ChEMBL document CHEMBL1122108, “(+/-)-2-Depentylperhydrohistrionicotoxin: a new probe for a regulatory site on the nicotinic acetylcholine receptor-channel” (1982).

Molecules are shown by their SMILES.

The nature of assay [1]: Percent block of sciatic nerve sartorius muscle twitch of frog 60 min after direct stimulation and exposure to 50 uM toxin for 60 min. The class given is functional, Muscle tissue. An outline of the steps:
(§1)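 Frog sartorius nerve-muscle in oxygenated physiological solution (100% O2, pH 6.9-7.1). Indirect: nerve stimulated with supramaximal 0.05-0.1 ms pulses via Ag-AgCl salt-bridge electrode. Direct: supramaximal 1.0-2.0 ms rectangular pulses at 0.05 Hz through bipolar platinum electrode around mid-muscle. Compounds at 50 µM, diluted in physiological solution just before use, applied 60 min. Twitch tension recorded; means ± SD from at least three muscles.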

Assay [2] can be described thus: Percent block of sciatic nerve sartorius muscle twitch of frog 60 min after indirect stimulation and exposure to 50 uM toxin for 60 min. The class given is functional, Muscle tissue. An outline of the steps: as §1
A short description of assay [3]: Percent block of sciatic nerve sartorius muscle twitch of frog 30 min after indirect stimulation and exposure to 50 uM toxin for 60 min. The class given is functional, Muscle tissue. An outline of the steps: as §1
Assay [4] is described as follows: Percent block of sciatic nerve sartorius muscle twitch of frog 30 min after direct stimulation and exposure to 50 uM toxin for 60 min. The class given is functional, Muscle tissue. Summed up:
as §1

Assay [5] is described as follows: Percent maximum potentiation of the sciatic nerve sartorius muscle twitch after indirect stimulation and exposure to 50 uM toxin for 60 min. Format: functional, frog, Muscle tissue. Summed up:
as §1

A short description of assay [6]: Percent maximum potentiation of the sciatic nerve sartorius muscle twitch after direct stimulation and exposure to 50 uM toxin for 60 min. The class given is functional, frog, Muscle tissue. Summed up: as §1

As for `CCCC[C@@H]1[C@@H](OC(C)=O)CCCC12CCCC[N+]2(C)C.[I-]` (some centres undefined), the Block in assay [1] was 47%; in assay [2], 91%; in assay [3] it was 85%; in assay [4], 34%.
`CCCCC1C(OC(=O)OC)CCCC12CCCCN2C(=O)OC` (centres undefined): the Block in assay [1], in assay [2], in assay [3] and in assay [4] was 0% each time.
For the molecule `CCCC[C@@H]1[C@H](O)CCCC12CCCCN2` (some centres undefined), the Block in assay [1] stood at 30%; in assay [2], 61%; in assay [3], 55%; in assay [4] it was 19%.
`CCCCC1C(O)CCCC12CCCCN2` (centres undefined): the Block in assay [1] is given as 52%; in assay [2], 100%; in assay [3], 96%; in assay [4] it was 52%.
For the molecule `CCCC[C@@H]1[C@@H](O)CCCC12CCCC[N+]2(C)C.[I-]` (some centres undefined), the Block came to 43% in assay [1], 49% in assay [2], 39% in assay [3] and 29% in assay [4].
Turning to `CCCC[C@@H]1[C@H](O)CCCC12CCCCN2C` (some centres undefined), the Block in assay [1] is given as 5%; in assay [2], 65%; in assay [3], 62%; in assay [4] it was 5%.
On to `CCCCC1C(OC(C)=O)CCCC12CCCCN2C` (centres undefined), for which the Block in assay [1] is 25%; in assay [2], 94%; in assay [3], 88%; in assay [4], 22%.
The like results for `CCCCC1C(OC(=O)OC)CCCC12CCCCN2` (centres undefined) were, in that order, 25%, 82%, 67% and 14%.
Turning to `CCCC[C@@H]1C(=O)CCCC12CCCCN2C` (some centres undefined), the Block in assay [1] was found to be 33%; in assay [2] it was 56%; in assay [3] it was 49%; in assay [4], 26%.
With `CCCCC1C(O)CCCC12CCCCN2C(C)=O` (centres undefined), the Activity is reported as 116% in assay [5] and 103% in assay [6]. For the same molecule, the Block came to 24% in assay [1], 26% in assay [2], 10% in assay [3] and 20% in assay [4].
For `CCCCC1C(O)CCCC12CCCCN2C` (centres undefined), the Block is reported as 30% in assay [1], 92% in assay [2], 78% in assay [3] and 24% in assay [4].
For `CCCC[C@@H]1C(=O)CCCC12CCCCN2` (some centres undefined), in that order: 25%, 58%, 46% and 8%.
Take `CCCCC1C(OC(C)=O)CCCC12CCCCN2C(C)=O` (centres undefined): the Activity in assay [5] was determined as 125%; in assay [6], 118%. Also, the Block in assay [1], in assay [2], in assay [3] and in assay [4] was 0% each time.
Consider `CCCC[C@@H]1[C@H](O)CCCC12CCCC[N+]2(C)C.[I-]` (some centres undefined), for which the Block in assay [1] is reported as 49%; in assay [2] it was 83%; in assay [3] it was 74%; in assay [4], 48%.
The like results for `CCCCC1C2CCCC13CCCCN3C(=O)O2` (centres undefined) were, in that order, 31%, 66%, 35% and 22%.
As for `CCCC[C@@H]1C(=O)CCCC12CCCCN2C(C)=O` (some centres undefined), the Activity in assay [5] came out at 117%; in assay [6], 102%. Also, the Block in assay [1] was determined as 6%; in assay [2], 20%; in assay [3], 7%; in assay [4], 0%.
For the molecule `CCCCCC1CCC[C@]2(CCC[C@H](O)C2CCCC)N1` (some centres undefined), the Block in assay [1] was 45%; in assay [2], 100%; in assay [3], 100%; in assay [4], 47%.
